As a reminder, the inhibition is the change of the read-out against control, counted positive when it falls.

The campaign covered roughly 140,000 compounds. About 710 (0.51%) were called active. What follows is part of a selection rich in actives, with near analogues and random picks from the rest. Unmarked numbers belong to inactive results.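 Rule for the calls: active = inhibition above a set limit, 3 SD over the mean compound inhibition (cut at about 44% in these data); inactive = the rest.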

The assay can be described thus: BB579 yeast growth reduction, restrictive medium – S. cerevisiae, yeast lifespan-shortening project, primary screen (AID 804). The note with it: OD615, 48 h, at 10 µM, hits give high values. In short, it runs like this:
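System: DeaD yeast strain BB579; buffer or medium: CSMM-D dextrose restrictive medium; technique: OD at 615 nm; schedule: 4 h cell preincubation, 48 h compound exposure, 30 °C humidified; doses: single 10 µM dose; controls: amphotericin B 10 µg/mL, positive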
Regarding `Cc1cc(Br)ccc1NC(=O)C1CCCO1` (stereo not given), the inhibition was -21.5%. The value for `NC(N)=N/N=C/c1ccc(OCc2ccc(Cl)cc2Cl)cc1` was 99.3% (active); that for `Cc1csc(=Nc2ccccc2)n1CCO` was -3.94%.

In the case of `Cc1cc(C)cc(OCC(=O)Nc2nc3ccc([N+](=O)[O-])cc3s2)c1`, the inhibition was -41.2%. Consider `COc1ccc(CCNC(=O)c2ccco2)cc1`, for which the inhibition was -10.2%. In the case of `O=C(Cc1c[nH]c2ccccc12)N/N=C/c1cccc(F)c1`, the inhibition was -39.1%. The same measure for `O=S(=O)(NCCc1ccncc1)c1ccccc1`: -4.48%; for `NS(=O)(=O)c1ccc(N=Cc2ccc(Br)s2)cc1`: -15%; for `O=C1C=C(c2ccc(Cl)cc2)C(=O)N1Nc1ccccc1`: 98.1% (active). As for `Cc1ccc(-c2nn(C(C)(C)C)c3ncnc(N)c23)cc1`, the inhibition is 81.2% (active). As to `CCC(=O)/C=C1\Sc2ccccc2N1CC`, the inhibition was -18.9%. Regarding `O=[N+]([O-])c1cc(C(F)(F)F)ccc1NN=C1CCCC1`, the inhibition was -8.75%. Turning to `Cc1ccc(C(=O)NCC2CCCO2)o1` (stereo not given), the inhibition was -26.6%. The same measure for `COc1ccccc1CNC(=O)CN1CCC(n2cnc3cc(F)ccc32)CC1`: -21.9%; for `COC(=O)Cc1ccc(NC(=S)NCc2ccc(Cl)cc2)cc1`: -19.1%. Take `COC(=O)Cn1c(=NC(=O)c2cc(OC)c(OC)c(OC)c2)sc2cc(OC)ccc21`: the inhibition is -32.8%. On to `CCc1cccc(CC)c1NC(=S)NCc1ccc2[nH]c(C)cc2c1`, for which the inhibition is 54.3% (active). As for `Cc1cc(C(=O)OC(C)C(=O)Nc2cccc(S(=O)(=O)N3CCOCC3)c2)c(C)o1` (stereo not given), the inhibition was -42.7%. The value for `CC(C)(C)c1ccc(/C=C/C(=O)Nc2ncccn2)cc1` was -6.47%. For the molecule `C=CCN(CC=C)S(=O)(=O)c1ccc(C(=O)Nc2nc3c(s2)CCc2ccccc2-3)cc1`, the inhibition is -67.9%. With `COCC(=O)Nc1cc(C(=O)OC)cc(C(=O)OC)c1`, the inhibition is 6.64%. With `Fc1ccc2c(c1)C(c1cccnc1)=NNC(c1cccs1)=N2`, the inhibition was -47.9%. The same measure for `Oc1c(Cl)cc(Cl)c(Cl)c1Cc1c(O)c(Cl)cc(Cl)c1Cl`: 71.3% (active); for `Cc1ccc(-c2nn(-c3ccccc3)cc2C(=O)Nc2cccc(S(=O)(=O)N3CCOCC3)c2)cc1`: -29%.

`CCOC(=O)c1cnc(-n2nc(C)cc2C)nc1NNc1cc(C)nc(-c2ccccc2)n1`: the inhibition is 63.6% (active). For the molecule `CC(CNc1ccc([N+](=O)[O-])c2cccnc12)Nc1c([N+](=O)[O-])cc(C(F)(F)F)cc1[N+](=O)[O-]` (stereo not given), the inhibition is -23.5%.

Turning to `COC(=O)C(NC(=O)c1ccc(OC)cc1)(Nc1ncc(S(=O)(=O)c2ccc([N+](=O)[O-])cc2)s1)C(F)(F)F` (stereo not given), the inhibition was -39.1%. In the case of `O=C(Nc1nc(-c2ccc(-c3ccccc3)cc2)cs1)c1cnccn1`, the inhibition was -18.9%.

In the case of `COCCn1c(SCC(=O)Nc2ccc3c(c2)CCC3)nc2ccccc2c1=O`, the inhibition was -36.9%.

As for `Cc1cc2oc(C(=O)Nc3c(C)n(C)n(-c4ccccc4)c3=O)c(C)c2cc1Cl`, the inhibition was -44%. On to `CN(c1nc2ccccc2n2c(-c3ccco3)nnc12)S(=O)(=O)c1ccccc1`, for which the inhibition was -17.9%. As for `N=c1oc2ccccc2cc1C(=O)N/N=C/c1ccccc1`, the inhibition was -35.6%. Regarding `CCN1CCN(C(c2cccnc2)c2cc(Cl)c3cccnc3c2O)CC1` (stereo not given), the inhibition is 6.22%. The value for `CCOC(=O)C1=C(C)OC(N)=C(C#N)C1c1cncc(-c2ccc(F)cc2)c1` (stereo not given) was -36.2%. The same measure for `N#C/C(=C(/O)COC(=O)COc1ccc(Cl)cc1)c1nc2ccccc2[nH]1`: -22.6%. For `CCc1ccc2c(c1)C1(NN=C(c3ccccc3)S1)C(=O)N2` (stereo not given), the inhibition is 94.7% (active).

Turning to `Cc1cc2oc(=O)cc(CN3CCN(S(=O)(=O)c4cccs4)CC3)c2cc1C(C)C`, the inhibition is -20.6%. On to `O=c1[nH]n(-c2cccc(Cl)c2)c2ncccc12`, for which the inhibition is -63.7%.

`Cc1c(Cl)cnc(NC(=O)COC(=O)c2ccc(S(=O)(=O)NCc3ccco3)cc2)c1Cl`: the inhibition was -12.2%. Take `Cc1cc(/C=C2/NC(=O)NC2=O)c(C)n1-c1cccnc1`: the inhibition is -7.15%. As for `Cc1ccc(OCCOCCOc2ccc(Br)cc2/C=N\NC(=O)c2ccncc2)cc1`, the inhibition was -32.5%.

On to `CC(C)c1nc2ccc(C(=O)O)cc2[nH]1`, for which the inhibition was -7.86%. In the case of `CC1CN/C(=C\C(=O)c2ccc(Br)cc2)C(=O)N1` (stereo not given), the inhibition was -42.4%. Consider `Cc1ccc(SCCC(=O)NC(C(C)C)C(C)C)cc1`, for which the inhibition was -7.21%. In the case of `COc1cc(NC(=O)c2ccccc2NS(=O)(=O)c2ccc(Cl)s2)cc(OC)c1`, the inhibition is -5.4%. The same measure for `CC(Sc1cccc[n+]1[O-])C(=O)Nc1cccc(S(=O)(=O)N2CCOCC2)c1` (stereo not given): 95.2% (active); for `O=C1NC(c2ccccc2)=NC1(Nc1ccccn1)C(F)(F)F` (stereo not given): -3.11%. In the case of `COc1cccc(/C=N\NC(=O)C2=NNC(=O)C2C)c1O` (stereo not given), the inhibition is 1.19%.

On to `CCCCOc1ccc(C(=O)NCC(=O)OCC(=O)N2CCN(S(=O)(=O)c3ccc(C)cc3C)CC2)cc1`, for which the inhibition is -38.7%. As for `CC1(C)CC(=O)C(N=Nc2ccc(S(=O)(=O)N3CCCCCC3)cc2)=C(O)C1`, the inhibition is -5.4%.

Values taken from PubChem BioAssay AID804 (SRMLSC, 2007).
